Reference: ChEMBL document CHEMBL4414651, “Discovery and Optimization of Salicylic Acid-Derived Sulfonamide Inhibitors of the WD Repeat-Containing Protein 5-MYC Protein-Protein Interaction” (J Med Chem, 2019)
Values belong to the compound of their own block, whether it stands above or below them. Active and inactive are the calls of the source. No cut-off for these calls is given here.

Columns and labels:
[1] = target: T1, WD repeat-containing protein 5 (Homo sapiens, UniProt P61964)
[2] = Solubility of the compound; format: physicochemical
Method in brief: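 Kinetic solubility, measured by an outside contract lab using a standard commercial assay format.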

[3] = Apparent permeability from apical to basolateral side in MDCK cells; format: ADME, cell-based, Canis lupus familiaris; conditions: dog
[4] = Protein binding in plasma (unknown origin) assessed as unbound fraction; format: ADME, cell-free
[5] = target: T1, WD repeat-containing protein 5; assay: Binding affinity to N-terminal FLAG-tagged human full-length WDR5 expressed in HEK293T cells harboring human C-terminal HA-tagged c-MYC assessed as disruption of WDR5-c-MYC protein-protein interaction at 50 uM by SDS-PAGE based immunoblot assay; format: cell-based
[6] = target: T1, WD repeat-containing protein 5; assay: Binding affinity to N-terminal FLAG-tagged human full-length WDR5 expressed in HEK293T cells harboring human C-terminal HA-tagged c-MYC assessed as disruption of WDR5-RBBP5 protein-protein interaction at 50 uM by SDS-PAGE based immunoblot assay; format: cell-based
Method in brief: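 HEK293 cells expressing FLAG-WDR5 and c-MYC-HA were kept in DMEM with 10% FBS, hygromycin B 50 μg/mL and puromycin 100 ng/mL. Lysates in Tris pH 8.0/NaCl/EDTA/1% Triton buffer were treated with compound at 50 μM or 6.25–50 μM. α-FLAG magnetic M2 beads, 2 h at 4 °C, then SDS-PAGE and α-RBBP5 immunoblot. Quantified against vehicle; at least two independent repeats.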

[7] = target: T1, WD repeat-containing protein 5; assay: Binding affinity to N-terminal FLAG-tagged human full-length WDR5 […] assessed as change in melting temperature at 10 uM by differential scanning fluorimetry
Method in brief: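 Thermal shift (differential scanning fluorimetry) on WDR5, with compounds at 10 μM. Samples were run in triplicate, and ΔTm is the average melting-temperature shift read by fluorescence.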

Homo sapiens = species on record: Homo sapiens; assay: Inhibition of human MLL1/WDR5/RBBP5/ASH2L/DPY30 complex assessed as reduction in histone methyl-transferase activity using H3-peptide as substrate

Compound: CNC(=O)c1cc(Cl)cc(NS(=O)(=O)c2cc(Br)cc(Cl)c2O)c1O
Kd [1]: 298 nM

Compound: CS(=O)(=O)c1cc(Cl)cc(NS(=O)(=O)c2cc(Br)cc(Cl)c2O)c1
Kd [1]: 220 nM
solubility [2]: > 100 µM
Papp [3]: 3.89 ×10⁻⁶ cm/s
Fu [4]: 0.0007%

Kd [1]: 272 nM
Compound: CS(=O)(=O)c1cc(C2(C#N)CCC2)cc(NS(=O)(=O)c2cc(Br)cc3cccnc23)c1O

Compound: CS(=O)(=O)c1cc(C2(C#N)CCC2)cc(NS(=O)(=O)c2cc(Br)cc(Cl)c2O)c1O
Kd [1]: 110 nM

Compound: CNC(=O)c1cc(NS(=O)(=O)c2cc(Br)ccc2O)cc(C2(C#N)CCC2)c1
Kd [1]: 1080 nM

Compound: COc1ccc(Br)cc1S(=O)(=O)Nc1cc(C(C)(C)C)ccc1O
Kd [1]: 3780 nM

Compound: CS(=O)(=O)c1cc(Cl)cc(NS(=O)(=O)c2cc(Br)ccc2O)c1
Kd [1]: 1880 nM
solubility [2]: > 100 µM
Papp [3]: 4.79 ×10⁻⁶ cm/s
Fu [4]: 0.004%

Compound: N#CC1(c2ccc(O)c(NS(=O)(=O)c3cc(Br)ccc3O)c2)CCCCC1
Kd [1]: 229 nM

Compound: O=C(O)c1cc(NS(=O)(=O)c2cc(Br)ccc2O)cc(S(F)(F)(F)(F)F)c1
Kd [1]: 64 nM

Compound: CS(=O)(=O)c1cc(NS(=O)(=O)c2cc(Br)ccc2O)cc(S(F)(F)(F)(F)F)c1
Kd [1]: 511 nM
solubility [2]: > 100 µM
Papp [3]: 16.1 ×10⁻⁶ cm/s
Fu [4]: 0.002%

Compound: O=C(O)c1cc(C2CC2)cc(NS(=O)(=O)c2cc(Br)cc(Cl)c2O)c1O
Kd [1]: 207 nM

Compound: CNC(=O)c1cc(C2(C#N)CCCCC2)cc(NS(=O)(=O)c2cc(Br)cc(Cl)c2O)c1O
Activity [5]: Active
Kd [1]: 362 nM
Activity [6]: Active

Activity [5]: Active
Kd [1]: 385 nM
Compound: CS(=O)(=O)c1cc(Cl)cc(NS(=O)(=O)c2cc(Br)cc3cccnc23)c1O

Compound: N#CC1(c2ccc(O)c(NS(=O)(=O)c3cc(Br)ccc3O)c2)CCCC1
Kd [1]: 614 nM

Compound: O=C(O)c1cc(OC(F)(F)F)cc(NS(=O)(=O)c2cc(Br)ccc2O)c1O
Kd [1]: 137 nM

Compound: O=C(O)c1cc(Cl)cc(NS(=O)(=O)c2cc(Br)ccc2O)c1O
Kd [1]: 223 nM
ΔTm [7]: 4.05 °C

Kd [1]: 27700 nM
Compound: COc1ccc(Br)cc1S(=O)(=O)Nc1ccc(Cl)cc1O

Compound: CNC(=O)c1cc(S(F)(F)(F)(F)F)cc(NS(=O)(=O)c2cc(Br)cc(Cl)c2O)c1O
Activity [5]: Active
Kd [1]: 190 nM

Kd [1]: > 125000 nM
Compound: CCOc1ccc(S(=O)(=O)Nc2ccccc2C(=O)O)c(C)c1C

Kd [1]: 71000 nM
Compound: CCOc1cc(S(=O)(=O)Nc2ccccc2C(=O)O)ccc1F

Compound: O=S(=O)(Nc1cc(OC(F)(F)F)ccc1O)c1cc(Br)ccc1O
Kd [1]: 549 nM

Compound: O=C(O)c1cc(NS(=O)(=O)c2cc(Br)ccc2O)cc(OC(F)(F)F)c1
Kd [1]: 194 nM

Compound: CNC(=O)c1cc(S(F)(F)(F)(F)F)cc(NS(=O)(=O)c2cc(Br)ccc2O)c1O
Kd [1]: 204 nM

Compound: CNC(=O)c1cc(NS(=O)(=O)c2cc(Br)cc(Cl)c2O)cc(C2(C#N)CCC2)c1
Kd [1]: 128 nM

Compound: CNC(=O)c1c(O)c(NS(=O)(=O)c2cc(Br)cc(Cl)c2O)cc(C2CC2)c1F
Activity [5]: Active
Kd [1]: 238 nM
Activity [6]: Active
inhibition (Homo sapiens): Active

inhibition (Homo sapiens): Active
Compound: COc1ccc(Br)cc1S(=O)(=O)Nc1cc(Cl)ccc1O

Compound: COc1ccc(I)cc1S(=O)(=O)Nc1cc(Cl)ccc1O
Kd [1]: 8390 nM

Compound: CS(=O)(=O)c1cc(C2(C#N)CCC2)cc(NS(=O)(=O)c2cc(Br)ccc2O)c1O
Kd [1]: 349 nM

Compound: COc1ccc(Br)cc1S(=O)(=O)Nc1cc(Cl)cc(C(=O)O)c1O
Kd [1]: 431 nM

Compound: O=C(O)c1cc(Cl)cc(NS(=O)(=O)c2cc(Br)ccc2O)c1
Kd [1]: 2880 nM

Kd [1]: 122 nM
Compound: CNC(=O)c1cc(S(F)(F)(F)(F)F)cc(NS(=O)(=O)c2cc(Br)cc3cccnc23)c1O

Compound: COc1ccccc1S(=O)(=O)Nc1cc(Cl)ccc1O
Kd [1]: > 40000 nM

Compound: O=C(O)c1cc(Cl)cc(NS(=O)(=O)c2cc(Br)cc(Cl)c2O)c1O
Kd [1]: 163 nM
ΔTm [7]: 4.05 °C

Kd [1]: 104 nM
Compound: N#CC1(c2cc(NS(=O)(=O)c3cc(Br)cc4cccnc34)c(O)c(C(=O)O)c2)CCC1

Kd [1]: 47 nM
Compound: O=C(O)c1cc(S(F)(F)(F)(F)F)cc(NS(=O)(=O)c2cc(Br)cc3cccnc23)c1O

Compound: O=C(O)c1cc(S(F)(F)(F)(F)F)cc(NS(=O)(=O)c2cc(Br)cc(Cl)c2O)c1O
Kd [1]: 31 nM
ΔTm [7]: 8.42 °C

Activity [5]: Active
Kd [1]: 906 nM
Compound: CNC(=O)c1cc(C2(C#N)CCC2)cc(NS(=O)(=O)c2cc(Br)ccc2OC)c1O

Compound: COc1ccc(Br)cc1S(=O)(=O)Nc1ccccc1O
Kd [1]: > 40000 nM

Compound: O=S(=O)(Nc1cc(Cl)ccc1O)c1cccc(Br)c1
Kd [1]: 36100 nM

Compound: COc1ccc(Cl)cc1S(=O)(=O)Nc1cc(Cl)ccc1O
Kd [1]: 8410 nM

Compound: CS(=O)(=O)c1cc(NS(=O)(=O)c2cc(Br)cc(Cl)c2O)cc(S(F)(F)(F)(F)F)c1
Activity [5]: Active
Kd [1]: 93 nM

Activity [5]: Active
Kd [1]: 304 nM
Compound: COc1ccc(Br)cc1S(=O)(=O)Nc1cc(Cl)cc(S(C)(=O)=O)c1O

Compound: N#CC1(c2cc(NS(=O)(=O)c3ccc(Br)cc3O)c(O)c(C(=O)O)c2)CCC1
ΔTm [7]: 0.42 °C

Compound: O=S(=O)(Nc1cc(C2(C(F)(F)F)CC2)ccc1O)c1cc(Br)ccc1O
Kd [1]: 547 nM

Compound: O=S(=O)(Nc1cc(S(F)(F)(F)(F)F)ccc1O)c1cc(Br)ccc1O
Kd [1]: 110 nM
solubility [2]: > 100 µM
Papp [3]: 14.7 ×10⁻⁶ cm/s
inhibition (Homo sapiens): Active

Compound: O=S(=O)(Nc1cc(Cl)ccc1O)c1cc(Br)ccc1O
Kd [1]: 1250 nM
solubility [2]: > 100 µM
Papp [3]: 36.4 ×10⁻⁶ cm/s
Fu [4]: < 0.0026%

Compound: O=C(O)c1c(O)c(NS(=O)(=O)c2cc(Br)cc(Cl)c2O)cc(C2CC2)c1F
Activity [5]: Active
Kd [1]: 50 nM
Activity [6]: Active
inhibition (Homo sapiens): Active

Compound: CS(=O)(=O)c1cc(Cl)cc(NS(=O)(=O)c2cc(Br)cc(Cl)c2O)c1O
Activity [5]: Active
Kd [1]: 123 nM
inhibition (Homo sapiens): Active

Compound: N#CC1(c2cc(NS(=O)(=O)c3cc(Br)ccc3O)c(O)c(C(=O)O)c2)CCCCC1
Kd [1]: 195 nM

Compound: CNC(=O)c1cc(NS(=O)(=O)c2cc(Br)ccc2O)cc(S(F)(F)(F)(F)F)c1
Kd [1]: 848 nM

Compound: COc1ccc(Br)cc1S(=O)(=O)Nc1cc(-c2ccccc2)ccc1O
Kd [1]: 37000 nM

Compound: CS(=O)(=O)c1cc(S(F)(F)(F)(F)F)cc(NS(=O)(=O)c2cc(Br)cc(Cl)c2O)c1O
Kd [1]: 45 nM
solubility [2]: > 100 µM
Papp [3]: 18.6 ×10⁻⁶ cm/s
Fu [4]: < 0.0003%

Activity [5]: Active
Kd [1]: 825 nM
Compound: CNC(=O)c1cc(C2(C#N)CCC2)cc(NS(=O)(=O)c2cc(Br)cc3cccnc23)c1O

Compound: O=C(O)c1c(O)c(NS(=O)(=O)c2cc(Br)ccc2O)cc(C2CC2)c1F
Kd [1]: 122 nM
solubility [2]: > 100 µM
Papp [3]: 0.61 ×10⁻⁶ cm/s
Fu [4]: < 0.0008%
inhibition (Homo sapiens): Active

Compound: CS(=O)(=O)c1cc(NS(=O)(=O)c2cc(Br)cc(Cl)c2O)cc(C2(C#N)CCC2)c1
Kd [1]: 215 nM

Compound: CS(=O)(=O)c1cc(S(F)(F)(F)(F)F)cc(NS(=O)(=O)c2cc(Br)ccc2O)c1O
Kd [1]: 167 nM

Compound: CNC(=O)c1cc(C2(C#N)CCC2)cc(NS(=O)(=O)c2cc(Br)ccc2O)c1O
Activity [5]: Active
Kd [1]: 566 nM
solubility [2]: > 100 µM
Papp [3]: 45.2 ×10⁻⁶ cm/s
Fu [4]: < 0.0006%
Activity [6]: Active
inhibition (Homo sapiens): Active

Compound: O=S(=O)(Nc1cc(C2CC2)ccc1O)c1cc(Br)ccc1O
Kd [1]: 818 nM

Compound: CS(=O)(=O)c1cc(Cl)cc(NS(=O)(=O)c2cc(Br)ccc2O)c1O
Kd [1]: 1070 nM
inhibition (Homo sapiens): Active
